Laboratory results as given in ChEMBL document CHEMBL4049460, “Trisubstituted Imidazoles with a Rigidized Hinge Binding Motif Act As Single Digit nM Inhibitors of Clinically Relevant EGFR L858R/T790M and L858R/T790M/C797S Mutants: An Example of Target Hopping” (J Med Chem, 2017).
In brackets after ≈: the same amount, converted by molar mass.

Columns and labels:
[1] = target: Epidermal growth factor receptor (Homo sapiens, UniProt P00533); experiment: Inhibition of recombinant human GST-tagged wild type EGFR ( 668 to 1210 residues) cytoplasmic domain expressed in baculovirus expression system preincubated for 20 mins followed by addition of [33P]-ATP measured after 2 hrs by filter-binding method; settings: read-out: IC50
[2] = target: T1, Epidermal growth factor receptor (Homo sapiens, UniProt P00533, L858R); experiment: Inhibition of recombinant human GST-tagged EGFR L858R mutant cytoplasmic domain expressed in baculovirus expression system preincubated for 20 mins followed by addition of [33P]-ATP measured after 2 hrs by filter-binding method; settings: read-out: IC50
[3] = Solubility of the compound at pH 7.5 by UV-HPLC analysis; assay type: physicochemical; settings: buffer, read-out: solubility
Procedure, shortened: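 Solubility measured in the kinase assay buffer (pH 7.5); concentration determined by HPLC with UV detection.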

[4] = target: T1, Epidermal growth factor receptor; experiment: Binding affinity to human EGFR L858R mutant (669 to 1011 residues) expressed in bacterial system incubated for 1 hr
Procedure, shortened: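 Competition binding: compound's ability to displace an immobilized, active-site-directed ligand from the kinase, reported as Kd. Compound and kinase were combined and equilibrated 1 h without dilution before read-out.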

[5] = target: Epidermal growth factor receptor (Homo sapiens, UniProt P00533, L858R/T790M); experiment: Binding affinity to human EGFR L858R/T790M double mutant (669 to 1011 residues) expressed in mammalian system preincubated for 1 hr followed by 30 fold dilution measured after 5 hrs
Procedure, shortened: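 Competition binding against an immobilized active-site-directed ligand; Kd read out. Compound and kinase combined and equilibrated 1 h, then diluted 30-fold in reaction buffer and equilibrated a further 5 h (study arm B).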

Homo sapiens [6] = species: Homo sapiens; experiment: (§1) Inhibition of recombinant human N-terminally GST-His6 tagged EGFR del 747-749/A750P mutant (H672 to A1210 residues) C-terminal fragment harboring 3C cleavage site expressed in Baculovirus infected Sf9 cells assessed as residual activity at 1 uM in presence of [33-gamma]-ATP after 60 mins by scintillation counting method relative to control
Homo sapiens [7] = species: Homo sapiens; experiment: as §1, with “752-759” for “747-749/A750P”
[8] = test system: Epidermal growth factor receptor (Homo sapiens), P00533 [G719C]; experiment: as §1, with “G719C” for “del 747-749/A750P”
[9] = test system: Epidermal growth factor receptor (Homo sapiens), P00533 [G719S]; experiment: as §1, with “G719S” for “del 747-749/A750P”
[10] = test system: Epidermal growth factor receptor (Homo sapiens), P00533 [L858R]; experiment: as §1, with “L858R” for “del 747-749/A750P”
[11] = test system: Epidermal growth factor receptor (Homo sapiens), P00533 [L861Q]; experiment: as §1, with “L861Q” for “del 747-749/A750P”
[12] = test system: Epidermal growth factor receptor (Homo sapiens), P00533 [T790M]; experiment: as §1, with “T790M” for “del 747-749/A750P”
EGFR (wild-type) = EGFR (wild-type) (Homo sapiens, UniProt P00533); experiment: as §1, with “recombinant wild-type” for “recombinant”, “EGFR” for “EGFR del 747-749/A750P mutant”; settings: read-out: Activity
[13] = target: Receptor tyrosine-protein kinase erbB-2 (Homo sapiens) (UniProt P04626); experiment: as §1, with “recombinant wild-type” for “recombinant”, “ERBB2 (Q679” for “EGFR del 747-749/A750P mutant (H672”, “V1255” for “A1210”, “thrombin” for “3C”
[14] = target: Tyrosine-protein kinase BTK (Homo sapiens) (UniProt Q06187); experiment: Inhibition of recombinant full-length human N-terminally GST-HIS6 tagged BTK (M1 to S659 residues) harboring 3C-cleavage site expressed in Baculovirus infected Sf9 cells assessed as residual activity at 1 uM in presence of [33-gamma]-ATP after 60 mins by scintillation counting method relative to control
[15] = target: Casein kinase I isoform delta (Homo sapiens) (UniProt P48730); experiment: Inhibition of CK1 delta (unknown origin) assessed as residual activity at 1 uM in presence of [33-gamma]-ATP after 60 mins by scintillation counting method relative to control
[16] = target: Serine/threonine-protein kinase 26 (Homo sapiens) (UniProt Q9P289); experiment: Inhibition of recombinant full-length human MST4 (M1 to P416 residues) harboring thrombin cleavage site expressed in Baculovirus infected Sf9 cells assessed as residual activity at 1 uM in presence of [33-gamma]-ATP after 60 mins by scintillation counting method relative to control
[17] = target: Serine/threonine-protein kinase 25 (Homo sapiens) (UniProt O00506); experiment: Inhibition of STK25 (unknown origin) assessed as residual activity at 1 uM in presence of [33-gamma]-ATP after 60 mins by scintillation counting method relative to control
[18] = target: Tyrosine-protein kinase Tec (Homo sapiens) (UniProt P42680); experiment: Inhibition of TEC (unknown origin) assessed as residual activity at 1 uM in presence of [33-gamma]-ATP after 60 mins by scintillation counting method relative to control
[19] = target: Tyrosine-protein kinase TXK (Homo sapiens) (UniProt P42681); experiment: Inhibition of TXK (unknown origin) assessed as residual activity at 1 uM in presence of [33-gamma]-ATP after 60 mins by scintillation counting method relative to control
[20] = target: Mitogen-activated protein kinase 14 (Homo sapiens, UniProt Q16539); experiment: Inhibition of p38alpha MAPK (unknown origin) assessed as decrease in ATF2 phosphorylation at Thr69/71 at 1 uM after 1 hr by ELISA
Homo sapiens [21] = species: Homo sapiens; experiment: Selectivity ratio of IC50 for p38alpha MAPK (unknown origin) to IC50 for recombinant human GST-tagged EGFR L858R/T790M double mutant cytoplasmic domain expressed in baculovirus expression system

Serine/threonine-protein kinase 26 (Homo sapiens), sequence (Q9P289 2-416 limits assumed): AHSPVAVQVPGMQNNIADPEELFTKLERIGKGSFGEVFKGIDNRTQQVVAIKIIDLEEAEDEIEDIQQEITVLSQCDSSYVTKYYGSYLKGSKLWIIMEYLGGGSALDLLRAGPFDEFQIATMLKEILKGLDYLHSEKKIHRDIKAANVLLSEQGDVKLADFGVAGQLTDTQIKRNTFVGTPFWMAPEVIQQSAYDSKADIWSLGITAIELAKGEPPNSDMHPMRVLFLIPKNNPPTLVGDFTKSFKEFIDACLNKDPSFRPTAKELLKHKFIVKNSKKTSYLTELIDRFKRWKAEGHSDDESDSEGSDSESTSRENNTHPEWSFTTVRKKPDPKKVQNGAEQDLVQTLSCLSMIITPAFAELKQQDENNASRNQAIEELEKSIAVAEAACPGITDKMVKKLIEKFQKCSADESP
Tyrosine-protein kinase BTK (Homo sapiens), sequence (Q06187 whole entry, the tested form may be a part, canonical isoform): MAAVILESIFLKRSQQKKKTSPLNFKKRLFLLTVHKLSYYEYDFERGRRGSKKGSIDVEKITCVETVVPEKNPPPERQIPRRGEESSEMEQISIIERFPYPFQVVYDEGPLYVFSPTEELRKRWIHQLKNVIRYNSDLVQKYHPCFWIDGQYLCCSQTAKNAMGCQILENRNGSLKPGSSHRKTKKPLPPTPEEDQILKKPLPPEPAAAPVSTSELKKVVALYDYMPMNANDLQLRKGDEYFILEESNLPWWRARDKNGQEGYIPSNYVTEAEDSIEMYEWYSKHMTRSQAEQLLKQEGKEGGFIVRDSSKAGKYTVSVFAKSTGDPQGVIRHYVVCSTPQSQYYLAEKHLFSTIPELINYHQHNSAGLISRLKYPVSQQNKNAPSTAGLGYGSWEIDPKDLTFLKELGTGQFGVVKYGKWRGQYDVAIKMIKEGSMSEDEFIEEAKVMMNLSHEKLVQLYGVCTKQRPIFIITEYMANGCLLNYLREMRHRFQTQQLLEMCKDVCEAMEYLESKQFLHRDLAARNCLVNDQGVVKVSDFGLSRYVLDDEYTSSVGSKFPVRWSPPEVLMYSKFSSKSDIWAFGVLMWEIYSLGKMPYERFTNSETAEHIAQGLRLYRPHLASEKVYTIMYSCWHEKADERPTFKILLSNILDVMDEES
Tyrosine-protein kinase TXK (Homo sapiens), sequence (P42681 whole entry): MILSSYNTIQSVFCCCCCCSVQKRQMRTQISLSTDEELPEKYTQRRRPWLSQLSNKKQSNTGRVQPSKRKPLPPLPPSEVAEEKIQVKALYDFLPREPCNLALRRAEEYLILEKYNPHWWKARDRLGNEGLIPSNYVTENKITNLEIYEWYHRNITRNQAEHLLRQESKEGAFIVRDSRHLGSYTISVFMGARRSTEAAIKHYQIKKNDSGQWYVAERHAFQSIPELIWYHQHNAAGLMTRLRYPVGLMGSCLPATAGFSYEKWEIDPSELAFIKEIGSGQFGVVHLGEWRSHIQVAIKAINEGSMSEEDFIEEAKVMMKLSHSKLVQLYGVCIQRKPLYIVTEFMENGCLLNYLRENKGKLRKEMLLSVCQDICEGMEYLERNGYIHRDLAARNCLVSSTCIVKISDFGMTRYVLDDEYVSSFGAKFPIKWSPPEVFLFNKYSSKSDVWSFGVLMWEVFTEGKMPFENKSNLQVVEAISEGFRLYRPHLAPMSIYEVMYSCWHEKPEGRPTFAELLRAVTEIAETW
Receptor tyrosine-protein kinase erbB-2 (Homo sapiens), sequence (P04626 whole entry, the tested form may be a part): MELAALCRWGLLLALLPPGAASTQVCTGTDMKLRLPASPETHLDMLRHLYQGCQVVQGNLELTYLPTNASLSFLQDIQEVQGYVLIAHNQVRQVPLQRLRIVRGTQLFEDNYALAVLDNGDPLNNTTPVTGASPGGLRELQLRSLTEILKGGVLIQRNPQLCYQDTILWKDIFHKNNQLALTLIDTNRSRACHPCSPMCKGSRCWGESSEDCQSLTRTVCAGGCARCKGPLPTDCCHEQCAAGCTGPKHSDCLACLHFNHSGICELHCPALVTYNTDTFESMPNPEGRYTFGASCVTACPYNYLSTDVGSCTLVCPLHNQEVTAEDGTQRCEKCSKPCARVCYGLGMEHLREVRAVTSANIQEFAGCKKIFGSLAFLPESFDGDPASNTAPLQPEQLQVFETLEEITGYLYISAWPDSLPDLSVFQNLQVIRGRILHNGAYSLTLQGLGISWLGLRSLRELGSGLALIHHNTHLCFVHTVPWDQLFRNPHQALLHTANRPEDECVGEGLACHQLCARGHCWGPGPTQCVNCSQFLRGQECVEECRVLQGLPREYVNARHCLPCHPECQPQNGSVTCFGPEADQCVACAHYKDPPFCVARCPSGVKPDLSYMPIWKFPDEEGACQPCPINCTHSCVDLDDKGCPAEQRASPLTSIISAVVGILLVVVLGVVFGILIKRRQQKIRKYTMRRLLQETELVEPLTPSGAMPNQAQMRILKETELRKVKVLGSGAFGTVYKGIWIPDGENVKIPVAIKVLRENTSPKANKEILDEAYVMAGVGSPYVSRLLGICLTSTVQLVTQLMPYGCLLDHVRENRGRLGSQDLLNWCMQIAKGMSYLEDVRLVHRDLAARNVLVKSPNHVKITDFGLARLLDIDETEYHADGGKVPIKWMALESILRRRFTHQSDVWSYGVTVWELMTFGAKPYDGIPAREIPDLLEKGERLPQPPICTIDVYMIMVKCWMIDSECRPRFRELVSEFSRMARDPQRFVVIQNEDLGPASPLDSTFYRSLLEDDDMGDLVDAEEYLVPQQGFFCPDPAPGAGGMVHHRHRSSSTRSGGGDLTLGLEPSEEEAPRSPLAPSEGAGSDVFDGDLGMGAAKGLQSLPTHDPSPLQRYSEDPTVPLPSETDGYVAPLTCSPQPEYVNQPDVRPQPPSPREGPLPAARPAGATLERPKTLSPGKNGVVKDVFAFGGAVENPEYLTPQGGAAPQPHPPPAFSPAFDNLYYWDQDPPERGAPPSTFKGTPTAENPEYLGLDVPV
Casein kinase I isoform delta (Homo sapiens), sequence (P48730 whole entry, looked up, the tested form may be a part, canonical isoform): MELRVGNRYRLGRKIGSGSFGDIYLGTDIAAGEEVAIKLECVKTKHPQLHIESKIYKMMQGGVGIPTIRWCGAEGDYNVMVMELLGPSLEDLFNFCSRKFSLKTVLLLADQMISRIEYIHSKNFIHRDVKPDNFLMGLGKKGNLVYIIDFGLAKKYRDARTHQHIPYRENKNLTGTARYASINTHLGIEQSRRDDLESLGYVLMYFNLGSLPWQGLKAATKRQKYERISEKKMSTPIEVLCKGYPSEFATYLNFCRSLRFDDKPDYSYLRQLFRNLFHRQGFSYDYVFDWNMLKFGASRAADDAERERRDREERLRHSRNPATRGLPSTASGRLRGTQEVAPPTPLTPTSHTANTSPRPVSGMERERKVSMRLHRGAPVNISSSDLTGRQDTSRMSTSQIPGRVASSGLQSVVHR
Serine/threonine-protein kinase 25 (Homo sapiens), sequence (O00506 whole entry, looked up): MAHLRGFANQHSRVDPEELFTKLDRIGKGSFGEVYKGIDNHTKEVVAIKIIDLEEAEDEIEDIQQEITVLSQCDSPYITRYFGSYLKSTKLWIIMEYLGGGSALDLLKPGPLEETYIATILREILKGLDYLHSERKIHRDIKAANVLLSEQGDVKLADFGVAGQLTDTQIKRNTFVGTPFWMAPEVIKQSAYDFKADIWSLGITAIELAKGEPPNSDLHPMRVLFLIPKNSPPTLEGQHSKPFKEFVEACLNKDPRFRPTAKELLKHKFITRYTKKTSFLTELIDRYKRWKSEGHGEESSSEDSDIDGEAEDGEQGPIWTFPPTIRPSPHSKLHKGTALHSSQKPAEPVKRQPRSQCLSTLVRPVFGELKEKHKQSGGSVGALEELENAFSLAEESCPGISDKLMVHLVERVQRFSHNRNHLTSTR
Mitogen-activated protein kinase 14, sequence (Q16539 whole entry, the tested form may be a part): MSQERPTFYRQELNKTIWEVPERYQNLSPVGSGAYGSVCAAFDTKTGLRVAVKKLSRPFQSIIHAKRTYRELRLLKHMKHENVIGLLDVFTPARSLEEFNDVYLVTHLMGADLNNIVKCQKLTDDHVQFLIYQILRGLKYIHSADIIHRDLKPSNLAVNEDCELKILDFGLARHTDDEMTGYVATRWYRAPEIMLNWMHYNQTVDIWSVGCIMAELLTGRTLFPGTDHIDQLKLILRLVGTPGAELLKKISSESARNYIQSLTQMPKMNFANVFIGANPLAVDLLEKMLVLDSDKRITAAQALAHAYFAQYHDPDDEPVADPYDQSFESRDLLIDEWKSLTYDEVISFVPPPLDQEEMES
Tyrosine-protein kinase Tec (Homo sapiens), sequence (P42680 whole entry): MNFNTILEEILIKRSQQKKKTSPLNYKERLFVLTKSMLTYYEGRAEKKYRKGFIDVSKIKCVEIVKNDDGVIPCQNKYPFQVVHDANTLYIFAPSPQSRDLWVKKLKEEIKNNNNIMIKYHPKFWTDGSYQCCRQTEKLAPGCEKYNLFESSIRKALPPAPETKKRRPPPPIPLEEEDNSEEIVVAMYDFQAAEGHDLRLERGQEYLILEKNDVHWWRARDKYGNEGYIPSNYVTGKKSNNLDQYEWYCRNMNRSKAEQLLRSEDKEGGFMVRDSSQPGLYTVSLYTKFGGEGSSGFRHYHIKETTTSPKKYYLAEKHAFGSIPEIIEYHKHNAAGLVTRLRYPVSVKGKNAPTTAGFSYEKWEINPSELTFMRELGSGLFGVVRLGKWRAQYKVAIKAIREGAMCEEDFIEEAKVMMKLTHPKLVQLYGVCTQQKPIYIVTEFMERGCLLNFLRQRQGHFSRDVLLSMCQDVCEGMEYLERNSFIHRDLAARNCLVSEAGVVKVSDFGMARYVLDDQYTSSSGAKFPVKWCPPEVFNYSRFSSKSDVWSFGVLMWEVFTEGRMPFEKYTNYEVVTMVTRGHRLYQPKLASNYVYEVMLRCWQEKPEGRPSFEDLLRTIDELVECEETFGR

C=CC(=O)Nc1cccc(-c2c[nH]c3nccc(-c4[nH]c(CCCO)nc4-c4ccc(F)cc4)c23)c1 showed an IC50 [1] of under 0.3 nM, an IC50 [2] of under 0.3 nM and a solubility [3] of 299 µg/mL (≈ 621 µM). For the same compound, the Kd [4] was 0.93 nM, the Kd [5] was 14 nM and the Activity (Homo sapiens [6]) was 6%. For the same compound, the Activity (Homo sapiens [7]) was 6%, the Activity [8] was 37% and the Activity [9] was 22%. For the same compound, the Activity [10] was 6%, the Activity [11] was 3% and the Activity [12] was 12%. It also gave an activity at 1 h, 1 µM (EGFR (wild-type)) of 5%, an Activity [13] of 17% and an Activity [14] of 17%. The Activity [15] was 47%, the Activity [16] was 47% and the Activity [17] was 49%. For the same compound, the Activity [18] was 33%, the Activity [19] was 3% and the IC50 [20] was 214 nM. For the same compound, the Ratio IC50 (Homo sapiens [21]) was 140.
